Screening data as filed in PubChem.
This is a sample that favours compounds with a hit; in the whole collection about 1.9% have one here.
HIV Rev-RRE inh: inhibitors of HIV-1 Rev-RRE RNA interaction; inhibition, % at 8 µM; Rev peptide-RRE RNA binding, FRET; P05866; hit rate 0.79% among 97,000;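 active = inhibition above the screen-wide mean plus 3 SD, cut at about 35% in these data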;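 also: 0% = median DMSO wells and 100% = median Neomycin B control wells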
Target sequence (P05866 whole entry, looked up): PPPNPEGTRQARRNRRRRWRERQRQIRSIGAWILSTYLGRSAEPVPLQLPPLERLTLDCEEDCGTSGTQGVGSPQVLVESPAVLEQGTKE
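Assay system: Rev peptide and RRE RNA, both fluorescently labelled; times: 5 min preincubation and 15 min binding, 25 °C; detection: FRET, ex 480 nm, em 540 and 671 nm; read-out basis: % inhibition from 671/540 nm acceptor-to-donor ratio, scaled between controls; benchmarks: DMSO low control, neomycin B high control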
FAK blocker: inhibitors of human focal adhesion kinase; Q05397; biochemical FAK kinase activity assay; inhibition, %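 (tested at 7 µM)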; hit rate 0.84% among 97,000; AID 727;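 also: 0% = DMSO and 100% = reference compound high control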
LYP act: activators of human LYP (PTPN22) phosphatase; Q9Y2R2; recombinant LYP, DiFMUP fluorescence; 0 = plate median, 100 = signal doubled; activation, % at 2 µM; hit rate 0.11% among 96,000; AID 697;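 active = activation at 2 µM above a set limit, the mean plus 5 SD, cut at about 37% in these data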
PTPN22 inh 2: inhibitors of human LYP (PTPN22) phosphatase; Q9Y2R2; recombinant LYP catalytic domain, DiFMUP fluorescence; inhibition, % at 2 µM; hit rate 0.21% among 96,000; AID 640;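 active = inhibition at 2 µM at or above a set limit, the screen mean plus 3 SD, cut at about 24% in these data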;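 also: 0% = DMSO with enzyme and 100% = enzyme fully blocked by orthovanadate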
EphB4 antag: EphB4-ephrin-B2 interaction antagonism. P54760. EphB4 LBD / TNYL-RAW-Alexa532 peptide, fluorescence polarization. inhibition, % at 7 µM. hit rate 0.15% among 97,000. AID 720;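 active = inhibition above the screen-wide mean inhibition plus 3 SD, cut at about 15% in these data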;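 also: 0% = DMSO wells and 100% = excess unlabeled TNYL-RAW peptide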
FAK inh confirm: FAK (human) inhibition confirmed. inhibition, % at 7 µM. FAK kinase biochemical inhibition assay. AID 794. shares compounds with FAK blocker. hit rate 28% among 750
* hit, by the source's call; nt = no result given. Rule as the data show it, unless noted: active = inhibition above about 19%; inactive = the rest.

SMILES	HIV Rev-RRE inh	FAK blocker	LYP act	PTPN22 inh 2	EphB4 antag	FAK inh confirm
Cc1ccc(NC(=O)CN2C(=O)S/C(=C\c3cccn3C)C2=O)cc1	9	-3	-6	10	-9	nt
Cc1ccc(C(=O)O/N=C\c2ccc(N3CCCCC3)c([N+](=O)[O-])c2)cc1	14	-2	8	-4	-2	nt
N#Cc1cc(N)ccc1Sc1ccc(Cl)cc1	8	2	15	-12	1	nt
Cc1cc(C)cc(OCC(=O)Nc2ccc(N3CCCC3)cc2)c1	6	39*	-17	16	-1	40*
COc1ccc2c(c1)CCc1c(C(=O)NCCCn3ccnc3)noc1-2	3	1	6	-8	-4	nt
O=[N+]([O-])c1ccc(-c2nc(-c3cccs3)c(-c3cccs3)[nH]2)cc1	12	12	-7	11	13	nt
O=C(CNC(=O)c1ccco1)NCC(=O)OCc1ccc(Cl)cc1	3	39*	-3	0	0	1
CCOC(=O)N1CCC(NC(=O)c2cccc3c2C(=O)N(c2ccc(OC)cc2)C3)CC1	-10	44*	0	-4	0	11
Cc1cccc(C)c1NC(=O)C(C)c1ccc(-c2ccccc2)c(F)c1 (configuration not stated)	17	-1	-4	7	1	nt
CCOC(=O)c1cnc2c(-c3ccccc3)cnn2c1N	0	29*	4	-6	4	0
O=C(Cn1nc(C(F)(F)F)c2c1CCCC2)Nc1ccc2c(c1)OCO2	15	3	-2	0	3	nt
